Measured values from ChEMBL document CHEMBL4765234 (J Med Chem, 2016).
pEC50, pKi: −log10 of the molar value. Active and inactive are the calls of the source. The rule behind the calls is not given here.

Experiments:
[1] = target: T1, Peroxisome proliferator-activated receptor gamma (Homo sapiens) (UniProt P37231); test: Displacement of [3H]-[…] from PPARgamma (unknown origin) expressed in baculovirus infected Sf9 insect cells upto 30 uM measured after 10 hrs by microbeta scintillation counting analysis; conditions: dose microM <=30, time 10.0 hrs
T1 sequence (whole entry): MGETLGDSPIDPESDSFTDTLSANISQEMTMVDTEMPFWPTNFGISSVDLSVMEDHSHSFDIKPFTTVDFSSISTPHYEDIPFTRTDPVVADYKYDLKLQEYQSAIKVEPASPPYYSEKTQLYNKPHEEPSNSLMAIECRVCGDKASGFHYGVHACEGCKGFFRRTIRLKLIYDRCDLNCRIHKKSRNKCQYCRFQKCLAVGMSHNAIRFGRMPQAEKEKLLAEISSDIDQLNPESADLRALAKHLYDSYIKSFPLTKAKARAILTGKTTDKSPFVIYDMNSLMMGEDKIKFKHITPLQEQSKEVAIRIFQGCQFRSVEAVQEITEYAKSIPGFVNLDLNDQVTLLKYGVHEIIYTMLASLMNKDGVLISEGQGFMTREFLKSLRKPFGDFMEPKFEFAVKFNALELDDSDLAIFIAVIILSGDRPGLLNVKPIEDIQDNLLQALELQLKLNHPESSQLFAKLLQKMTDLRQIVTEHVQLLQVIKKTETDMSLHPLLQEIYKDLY
Summary of the method: (§1)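 Scintillation proximity assay. Sf9 lysates with baculovirus-expressed PPARα (0.3 μg), PPARδ (0.5 μg) or PPARγ (1.25 μg), each with RXRα, were bound via biotinylated DR2 oligo (0.126 nM) to streptavidin yttrium silicate beads. Buffer was HEPES pH 7.8 with KCl, MgCl2, DTT, CHAPS, 14% glycerol and salmon sperm DNA. A 3H reference agonist ligand was used, with 11 compound concentrations, for 10 h. Nonspecific binding was defined with 10000 nM unlabeled reference. Ki was derived from IC50.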

[2] = target: T2, Peroxisome proliferator-activated receptor alpha (Homo sapiens) (UniProt Q07869); test: Displacement of [3H]-[…] from PPARalpha (unknown origin) expressed in baculovirus infected Sf9 insect cells upto 30 uM measured after 10 hrs by microbeta scintillation counting analysis; conditions: dose microM <=30, time 10.0 hrs; summary of the method: as §1
T2 sequence (whole entry): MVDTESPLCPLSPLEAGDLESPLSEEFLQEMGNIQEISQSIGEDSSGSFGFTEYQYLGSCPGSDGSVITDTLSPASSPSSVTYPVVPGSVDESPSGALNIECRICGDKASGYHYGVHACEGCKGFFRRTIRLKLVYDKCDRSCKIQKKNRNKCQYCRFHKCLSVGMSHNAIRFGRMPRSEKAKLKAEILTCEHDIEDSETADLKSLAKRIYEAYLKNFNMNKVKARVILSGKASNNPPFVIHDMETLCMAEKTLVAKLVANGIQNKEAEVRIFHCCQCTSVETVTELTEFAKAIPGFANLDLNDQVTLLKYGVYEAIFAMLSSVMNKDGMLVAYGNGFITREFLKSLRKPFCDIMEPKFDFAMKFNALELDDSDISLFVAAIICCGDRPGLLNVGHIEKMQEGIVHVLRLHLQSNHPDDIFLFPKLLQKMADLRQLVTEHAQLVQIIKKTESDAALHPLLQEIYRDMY

[3] = target: T3, Free fatty acid receptor 1 (Homo sapiens, UniProt O14842); test: Displacement of [3H]-TAK-875 from human recombinant full-length GPR40 expressed in human HEK293 cell membrane incubated for 2 hrs by solid scintillation counting method; assay type: cell membranes
[4] = target: T3, Free fatty acid receptor 1; test: Agonist activity at human recombinant full-length Prolink-tagged GPR40 fused with EA-tagged beta-arrestin expressed in human HEK293 cells assessed as induction of beta-arrestin recruitment measured after 90 mins by beta-galactosidase based PathHunter assay; assay type: cell-based
Summary of the method: (§2)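 PathHunter β-gal complementation. Cells were incubated overnight at 5000/well in medium with 1% heat-inactivated FBS. Compound was added as a 20-point 2-fold series from a top final of 100 μM (1% DMSO) for 90 min at 37 °C, followed by detection reagents and chemiluminescence read after 1 h at rt.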

[5] = target: T3, Free fatty acid receptor 1; test: Agonist activity at human recombinant full length GPR40 overexpressed in human HEK293 cells assessed as increase in intracellular calcium level measured over 3 mins by calcium 4 dye based FLIPR assay; assay type: functional, cell-based
Summary of the method: (§3)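 HEK293 cells overexpressing hGPR40 (25K/well) were cultured overnight in DMEM/F12 with 0.2% FBS and geneticin. Compound was tested at 40 μM–0.1 nM final (20-point, 1% DMSO), and FLIPR fluorescence was read over 3 min.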

[6] = target: Voltage-gated inwardly rectifying potassium channel KCNH2 (Homo sapiens, UniProt Q12809); test: Inhibition of human ERG
[7] = target: T3, Free fatty acid receptor 1; test: Agonist activity at human recombinant full-length Prolink-tagged GPR40 fused with EA-tagged beta-arrestin expressed in human HEK293 cells assessed as induction of beta-arrestin recruitment measured after 90 mins by beta-galactosidase based PathHunter assay relative to control; assay type: cell-based; conditions: filed as agonist; summary of the method: as §2
[8] = target: T3, Free fatty acid receptor 1; test: Agonist activity at human recombinant full length GPR40 overexpressed in human HEK293 cells assessed as increase in intracellular calcium level measured over 3 mins by calcium 4 dye based FLIPR assay relative to 100 uM linoleic acid; assay type: functional, cell-based; conditions: filed as agonist; summary of the method: as §3
[9] = target: T3, Free fatty acid receptor 1; test: Agonist activity at human recombinant full length GPR40 overexpressed in human HEK293 cells assessed as increase in inositol phosphate accumulation in presence of terbium cryptate-labeled anti IP1/d2-labelled IP1 measured after 120 mins by HTRF assay; assay type: functional, cell-based
Summary of the method: (§4)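 HEK293 hGPR40 cells (20K/well) were cultured overnight, washed, and held in IP1 stimulation buffer. IP-1 was measured by competitive HTRF immunoassay with terbium cryptate anti-IP1 mAb and d2-labelled IP1.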

[10] = target: Free fatty acid receptor 1 (Rattus norvegicus, UniProt Q8K3T4); test: Agonist activity at Prolink-tagged rat GPR40 fused with EA-tagged beta-arrestin expressed in human U2OS cells assessed as induction of beta-arrestin recruitment measured after 90 mins by beta-galactosidase based PathHunter assay; assay type: cell-based; summary of the method: as §2
[11] = Protein binding in plasma (unknown origin) by equilibrium dialysis method; assay type: ADME, cell-free; conditions: human, read-out: PPB
Summary of the method: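 Plasma protein binding measured by equilibrium dialysis.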

[12] = target: Free fatty acid receptor 1 (Rattus norvegicus) (UniProt Q8K3T4); test: Agonist activity at Prolink-tagged rat GPR40 fused with EA-tagged beta-arrestin expressed in human U2OS cells assessed as induction of beta-arrestin recruitment measured after 90 mins by beta-galactosidase based PathHunter assay relative to control; assay type: cell-based; conditions: filed as agonist; summary of the method: as §2
[13] = target: T3, Free fatty acid receptor 1; test: Agonist activity at human recombinant full length GPR40 overexpressed in human HEK293 cells assessed as increase in inositol phosphate accumulation in presence of terbium cryptate-labeled anti IP1/d2-labelled IP1 measured after 120 mins by HTRF assay relative to AMG837; assay type: functional, cell-based; conditions: filed as agonist; summary of the method: as §4
[14] = target: Free fatty acid receptor 1 (Mus musculus) (UniProt Q76JU9); test: Agonist activity at Prolink-tagged mouse GPR40 fused with EA-tagged beta-arrestin expressed in human U2OS cells assessed as induction of beta-arrestin recruitment measured after 90 mins by beta-galactosidase based PathHunter assay relative to control; assay type: cell-based; conditions: filed as agonist; summary of the method: as §2
[15] = target: Free fatty acid receptor 1 (Mus musculus, UniProt Q76JU9); test: Agonist activity at Prolink-tagged mouse GPR40 fused with EA-tagged beta-arrestin expressed in human U2OS cells assessed as induction of beta-arrestin recruitment measured after 90 mins by beta-galactosidase based PathHunter assay; assay type: cell-based; summary of the method: as §2
[16] = target: T4, Peroxisome proliferator-activated receptor delta (Homo sapiens) (UniProt Q03181); test: Displacement of [3H]-[…] from PPARdelta (unknown origin) expressed in baculovirus infected Sf9 insect cells upto 30 uM measured after 10 hrs by microbeta scintillation counting analysis; conditions: dose microM <=30, time 10.0 hrs; summary of the method: as §1
T4 sequence (whole entry): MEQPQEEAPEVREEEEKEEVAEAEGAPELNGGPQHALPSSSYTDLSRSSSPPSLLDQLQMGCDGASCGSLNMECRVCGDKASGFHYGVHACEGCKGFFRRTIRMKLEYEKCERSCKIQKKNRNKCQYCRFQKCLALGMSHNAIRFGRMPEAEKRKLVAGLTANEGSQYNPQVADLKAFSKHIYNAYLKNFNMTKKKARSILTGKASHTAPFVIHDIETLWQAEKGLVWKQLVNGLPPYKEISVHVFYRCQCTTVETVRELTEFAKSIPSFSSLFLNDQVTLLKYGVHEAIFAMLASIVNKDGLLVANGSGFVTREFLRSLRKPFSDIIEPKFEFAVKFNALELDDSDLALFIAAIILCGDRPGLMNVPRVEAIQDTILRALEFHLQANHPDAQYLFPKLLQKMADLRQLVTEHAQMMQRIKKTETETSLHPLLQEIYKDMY

Rattus norvegicus [17] = test: Hypoglycemic activity in Zucker fatty diabetes mellitus rat model assessed as increase in insulin levels in plasma at 3 mg/kg, po administered for 21 days and measured at 10 to 60 mins post glucose challenge on day 1 by OGTT; assay type: functional, organism-based; conditions: time 21.0 day
Rattus norvegicus [18] = test: Hypoglycemic activity in Zucker fatty diabetes mellitus rat model assessed as reduction in blood glucose level at 3 mg/kg, po administered for 21 days and measured at 10 to 60 mins post glucose challenge on day 1 by OGTT; assay type: functional, organism-based; conditions: time 21.0 day
Mus musculus = test: Hypoglycemic activity in Balb/c mouse assessed as effective dose causing reduction in blood glucose level administered orally 60 mins prior to glucose challenge measured for 60 mins by IPGTT; assay type: functional; conditions: po, 1 h
[19] = AUC in hyperglycemic Balb/c mouse plasma at 29.4 mg/kg measured upto 60 mins; assay type: ADME, organism-based; design: dose 29.4 mg/kg, time <=60
[20] = target: Free fatty acid receptor 1 (Rattus norvegicus) (UniProt Q8K3T4); test: Agonist activity at GPR40 in Sprague-Dawley rat pancreatic islets assessed as induction of glucose-mediated insulin secretion measured after 90 mins in EBSS buffer by ELISA; assay type: tissue-based; conditions: Pancreatic islet, filed as agonist
Summary of the method: (§5)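 Glucose-dependent insulin secretion in mouse MIN6 cells or rat islet cells, scored as secretion above the glucose-alone level.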

[21] = Drug distribution in C57BL/6 mouse spleen at 3 microg/kg, iv administered as single dose observed at 20 to 40 mins by LC-MS/MS analysis; assay type: ADME, organism-based; conditions: in vivo, 0.003 mg/kg, time 20-40 min, dose 3 µg/kg
Summary of the method: (§6)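 Tracer microdose study in fed male C57BL/6 mice: single 3 μg/kg IV dose in 25% HP-BCD. Mice were killed by cervical dislocation, and spleen, ascending colon, skeletal muscle and plasma were sampled at 20 and 40 min.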

[22] = Protein binding in C57BL/6 mouse plasma at 3 microg/kg, iv by LC-MS/MS analysis; assay type: ADME, organism-based; conditions: in vivo, 0.003 mg/kg, dose 3 µg/kg
[23] = AUC in hyperglycemic Balb/c mouse plasma at 1 mg/kg measured upto 60 mins; assay type: ADME, organism-based; design: dose 1 mg/kg, time <=60
[24] = target: Free fatty acid receptor 1 (Mus musculus) (UniProt Q76JU9); test: Agonist activity at GPR40 in mouse MIN6 cells assessed as induction of glucose-mediated insulin secretion incubated for 2 hrs by ELISA; assay type: cell-based; conditions: filed as agonist; summary of the method: as §5
[25] = Drug distribution in C57BL/6 mouse colon at 3 microg/kg, iv administered as single dose observed at 20 to 40 mins by LC-MS/MS analysis; assay type: ADME, organism-based; conditions: in vivo, 0.003 mg/kg, time 20-40 min, dose 3 µg/kg; summary of the method: as §6

T3 sequence (O14842 whole entry, the tested form may be a part): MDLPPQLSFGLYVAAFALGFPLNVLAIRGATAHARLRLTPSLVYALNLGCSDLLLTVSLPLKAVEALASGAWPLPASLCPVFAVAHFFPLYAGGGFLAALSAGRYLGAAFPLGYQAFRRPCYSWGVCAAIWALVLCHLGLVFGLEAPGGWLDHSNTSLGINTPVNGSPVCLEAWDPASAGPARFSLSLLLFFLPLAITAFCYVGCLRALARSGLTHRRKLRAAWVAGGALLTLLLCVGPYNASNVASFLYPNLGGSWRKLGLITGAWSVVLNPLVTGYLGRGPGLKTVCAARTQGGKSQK
Chain of Free fatty acid receptor 1 (Rattus norvegicus, UniProt Q8K3T4) (Q8K3T4 whole entry, the tested form may be a part): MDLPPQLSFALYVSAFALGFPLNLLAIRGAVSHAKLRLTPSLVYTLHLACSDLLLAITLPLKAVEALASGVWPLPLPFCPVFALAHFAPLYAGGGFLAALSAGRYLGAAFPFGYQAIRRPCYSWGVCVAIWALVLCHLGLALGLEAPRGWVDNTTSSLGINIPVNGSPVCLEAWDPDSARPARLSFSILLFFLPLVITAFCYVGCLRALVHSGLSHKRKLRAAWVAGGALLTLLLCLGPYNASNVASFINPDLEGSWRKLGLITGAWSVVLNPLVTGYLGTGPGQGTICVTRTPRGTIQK
Chain of Free fatty acid receptor 1 (Rattus norvegicus) (Q8K3T4 whole entry, the tested form may be a part): as above
Chain of Free fatty acid receptor 1 (Mus musculus) (Q76JU9 whole entry, the tested form may be a part): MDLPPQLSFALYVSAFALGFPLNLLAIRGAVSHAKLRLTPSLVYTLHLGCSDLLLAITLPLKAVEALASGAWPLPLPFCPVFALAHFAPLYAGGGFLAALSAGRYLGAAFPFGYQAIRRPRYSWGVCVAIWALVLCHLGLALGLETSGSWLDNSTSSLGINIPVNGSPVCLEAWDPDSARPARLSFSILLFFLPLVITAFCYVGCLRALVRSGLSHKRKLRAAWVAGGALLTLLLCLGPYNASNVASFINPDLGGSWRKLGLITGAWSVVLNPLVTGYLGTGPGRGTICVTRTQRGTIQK
Chain of Free fatty acid receptor 1 (Mus musculus, UniProt Q76JU9) (Q76JU9 whole entry, the tested form may be a part): as above
Chain of Voltage-gated inwardly rectifying potassium channel KCNH2 (Q12809 whole entry, the tested form may be a part): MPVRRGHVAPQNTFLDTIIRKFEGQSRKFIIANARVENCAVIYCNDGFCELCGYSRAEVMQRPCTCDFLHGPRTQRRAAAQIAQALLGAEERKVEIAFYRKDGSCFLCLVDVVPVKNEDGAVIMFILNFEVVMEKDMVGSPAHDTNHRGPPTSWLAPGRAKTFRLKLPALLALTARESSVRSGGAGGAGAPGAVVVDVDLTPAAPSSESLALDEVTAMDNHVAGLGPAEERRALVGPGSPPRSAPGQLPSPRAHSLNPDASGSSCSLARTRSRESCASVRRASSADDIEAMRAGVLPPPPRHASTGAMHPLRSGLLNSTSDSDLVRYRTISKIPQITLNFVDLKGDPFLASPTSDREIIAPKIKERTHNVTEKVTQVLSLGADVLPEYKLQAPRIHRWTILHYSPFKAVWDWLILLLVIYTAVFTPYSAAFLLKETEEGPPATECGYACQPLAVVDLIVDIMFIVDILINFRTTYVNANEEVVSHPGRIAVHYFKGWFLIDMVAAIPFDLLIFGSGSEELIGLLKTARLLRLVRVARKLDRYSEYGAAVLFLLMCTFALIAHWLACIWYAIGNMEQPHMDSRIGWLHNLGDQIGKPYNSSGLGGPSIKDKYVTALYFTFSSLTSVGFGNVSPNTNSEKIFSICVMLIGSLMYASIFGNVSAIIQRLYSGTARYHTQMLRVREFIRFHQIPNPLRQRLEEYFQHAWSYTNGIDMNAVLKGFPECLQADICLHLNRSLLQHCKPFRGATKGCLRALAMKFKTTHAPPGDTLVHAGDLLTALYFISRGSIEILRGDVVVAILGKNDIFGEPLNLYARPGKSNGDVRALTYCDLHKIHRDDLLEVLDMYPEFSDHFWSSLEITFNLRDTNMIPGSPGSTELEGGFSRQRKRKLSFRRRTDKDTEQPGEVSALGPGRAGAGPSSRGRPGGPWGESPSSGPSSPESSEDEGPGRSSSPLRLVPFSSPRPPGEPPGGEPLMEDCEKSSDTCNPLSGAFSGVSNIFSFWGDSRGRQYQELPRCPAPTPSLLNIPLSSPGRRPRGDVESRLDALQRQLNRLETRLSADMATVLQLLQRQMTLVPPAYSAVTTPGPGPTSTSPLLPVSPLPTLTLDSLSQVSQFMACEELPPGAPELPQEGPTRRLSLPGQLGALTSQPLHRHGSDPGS

Row | SMILES | Activity [1] | Activity [2] | pKi [3] | pEC50 [4] | pEC50 [5] | Emax [7] [%] | Emax [8] [%] | pEC50 [9] | pEC50 [10] | fraction unbound [11] | Emax [12] [%] | Emax [13] [%] | Emax [14] [%] | pEC50 [15] | Activity [16] | ED90 (Mus musculus) [mg/kg] | also measured
1 | CC#C[C@@H](CC(=O)O)c1ccc(OCc2ccc(CN3CCC4(C=Cc5ccccc54)CC3)c(OC)c2)cc1 | inactive | inactive | 8.60 | 8.00 | 7.77 | 140 | 61 | 8.13 | 8.52 | < 0.01 | 119 | 345 | 128 | 8.85 | inactive | – | pKi [6]: 5.20
2 | CN(CCOc1ccc(CC2SC(=O)NC2=O)cc1)c1ccccn1 (centres undefined) | – | – | – | – | – | – | – | – | – | – | – | – | – | – | – | – | Activity (Rattus norvegicus [17]): inactive; Activity (Rattus norvegicus [18]): inactive
3 | Cc1cc(OCCCS(C)(=O)=O)cc(C)c1-c1cccc(COc2ccc3c(c2)OC[C@H]3CC(=O)O)c1 | inactive | inactive | – | – | – | – | – | – | – | < 0.01 | – | – | – | – | inactive | 29.4 | AUC at 1 h [19]: 7370 ng·h/mL
4 | CC#C[C@@H](CC(=O)O)c1ccc(OCc2cccc(-c3ccc(C(F)(F)F)cc3)c2)cc1 | inactive | inactive | – | – | – | – | – | – | 8.49 | < 0.01 | 148 | – | 137 | 8.82 | inactive | 1 | Activity [20]: Active; Drug uptake [21]: Not Active; PPB [22]: Active; AUC at 1 h [23]: 33900 ng·h/mL; Activity [24]: Active; Drug uptake [25]: Not Active
5 | CC#C[C@@H](CC(=O)O)c1ccc(OCc2ccc(CN3CCC4(C=Cc5ccccc54)CC3)c(Cl)c2)cc1 | inactive | inactive | 8.82 | 8.48 | 7.49 | 150 | 47 | 8.31 | 9.00 | < 0.01 | 161 | 193 | 149 | 9.08 | inactive | – | –
